Source: ChEMBL document CHEMBL1649392, “Synthesis of substituted 3-amino-N-phenyl-1H-indazole-1-carboxamides endowed with antiproliferative activity” (Eur J Med Chem, 2011)

Assays:
Format in all cases: functional
ACHN = experiment: Antiproliferative activity against human ACHN cells after 48 hrs by sulforhodamine B assay
Outline: (§1)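 NCI 60-cell-line panel covering nine cancer types (leukemia, non-small cell lung, colon, CNS, melanoma, ovarian, renal, prostate, breast). Compounds were first tested at a single dose, then in a five-dose screen (series starting 0.01, 0.1 …) if they met NCI threshold criteria. Reported per line: GI50 (molar concentration inhibiting 50% net growth), TGI (total growth inhibition) and LC50 (50% net cell death).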

OVCAR-8 = experiment: Antiproliferative activity against human OVCAR8 cells after 48 hrs by sulforhodamine B assay; details: OVCAR-8, 48 h; outline: as §1
SN12C = experiment: Antiproliferative activity against human SN12C cells after 48 hrs by sulforhodamine B assay; outline: as §1
SNB-75 = experiment: Antiproliferative activity against human SNB75 cells after 48 hrs by sulforhodamine B assay; details: SNB-75, 48 h; outline: as §1
CAKI-1 = experiment: Antiproliferative activity against human Caki1 cells after 48 hrs by sulforhodamine B assay; details: CAKI-1, 48 h; outline: as §1
COLO 205 = experiment: Antiproliferative activity against human COLO205 cells after 48 hrs by sulforhodamine B assay; details: COLO 205, 48 h; outline: as §1
UACC-257 = experiment: Antiproliferative activity against human UACC257 cells after 48 hrs by sulforhodamine B assay; details: UACC-257, 48 h
Outline: (§2)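 NCI 60-cell-line panel screen: single dose 10 µM first, then 5-dose testing (0.01, 0.1, … molar series). For each line, GI50 is the molar concentration giving 50% inhibition of net cell growth, TGI gives total inhibition of net growth, and LC50 gives 50% net cell death. Method follows the NCI DTP protocol.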

NCI-H522 = experiment: Antiproliferative activity against human NCI-H522 cells after 48 hrs by sulforhodamine B assay; details: NCI-H522, 48 h; outline: as §1
RXF 393 = experiment: Antiproliferative activity against human RXF393 cells after 48 hrs by sulforhodamine B assay; details: RXF 393, 48 h; outline: as §1
SW-620 = experiment: Antiproliferative activity against human SW620 cells after 48 hrs by sulforhodamine B assay; details: SW-620, 48 h; outline: as §2
SNB-19 = experiment: Antiproliferative activity against human SNB19 cells after 48 hrs by sulforhodamine B assay; details: SNB-19, 48 h; outline: as §1
OVCAR-5 = experiment: Antiproliferative activity against human OVCAR5 cells after 48 hrs by sulforhodamine B assay; details: OVCAR-5, 48 h; outline: as §1
K562 = experiment: Antiproliferative activity against human K562 cells after 48 hrs by sulforhodamine B assay; details: K562, 48 h; outline: as §1
KM12 = experiment: Antiproliferative activity against human KM12 cells after 48 hrs by sulforhodamine B assay; details: KM12, 48 h; outline: as §1
A549 = experiment: Antiproliferative activity against human A549 cells after 48 hrs by sulforhodamine B assay; details: A549, 48 h; outline: as §1
OVCAR-3 = experiment: Antiproliferative activity against human OVCAR3 cells after 48 hrs by sulforhodamine B assay; details: OVCAR-3, 48 h; outline: as §1
OVCAR-4 = experiment: Antiproliferative activity against human OVCAR4 cells after 48 hrs by sulforhodamine B assay; details: OVCAR-4, 48 h; outline: as §1
MOLT-4 = experiment: Antiproliferative activity against human MOLT4 cells after 48 hrs by sulforhodamine B assay; details: MOLT-4, 48 h; outline: as §1
HCC 2998 = experiment: Antiproliferative activity against human HCC2998 cells after 48 hrs by sulforhodamine B assay; details: HCC 2998, 48 h; outline: as §1
[1] = Antiproliferative activity against human Hs 578T cells after 48 hrs by sulforhodamine B assay; outline: as §1
SF-268 = experiment: Antiproliferative activity against human SF268 cells after 48 hrs by sulforhodamine B assay; details: SF-268, 48 h; outline: as §1
SK-OV-3 = experiment: Antiproliferative activity against human SKOV3 cells after 48 hrs by sulforhodamine B assay; details: SK-OV-3, 48 h; outline: as §1
HOP-92 = experiment: Antiproliferative activity against human HOP92 cells after 48 hrs by sulforhodamine B assay; details: HOP-92, 48 h; outline: as §1
EKVX = experiment: Antiproliferative activity against human EKVX cells after 48 hrs by sulforhodamine B assay; outline: as §1
UO-31 = experiment: Antiproliferative activity against human UO31 cells after 48 hrs by sulforhodamine B assay; details: UO-31, 48 h; outline: as §2
NCI-H322M = experiment: Antiproliferative activity against human NCI-H322M cells after 48 hrs by sulforhodamine B assay; outline: as §1
IGROV-1 = experiment: Antiproliferative activity against human IGROV1 cells after 48 hrs by sulforhodamine B assay; details: IGROV-1, 48 h; outline: as §1
SK-MEL-28 = experiment: Antiproliferative activity against human SK-MEL-28 cells after 48 hrs by sulforhodamine B assay; details: SK-MEL-28, 48 h; outline: as §1
HCT-116 = experiment: Antiproliferative activity against human HCT116 cells after 48 hrs by sulforhodamine B assay; details: HCT-116, 48 h; outline: as §1
HCT-15 = experiment: Antiproliferative activity against human HCT15 cells after 48 hrs by sulforhodamine B assay; details: HCT-15, 48 h; outline: as §1
UACC-62 = experiment: Antiproliferative activity against human UACC62 cells after 48 hrs by sulforhodamine B assay; details: UACC-62, 48 h; outline: as §2
[2] = read-out: LC50 (the source's name)

With Nc1ccc2c(c1)c(N)nn2C(=O)Nc1ccc(Cc2ccccc2)cc1 the GI50 (ACHN) was 3.37 µM, the TGI (ACHN) was 13.7 µM and the CC50 (ACHN; [2]) was 39.6 µM. The GI50 (OVCAR-8) was 20.2 µM, the TGI (OVCAR-8) was greater than 100 µM and the CC50 (OVCAR-8; [2]) was greater than 100 µM. It also gave a GI50 (SN12C) of 13.4 µM, a TGI (SN12C) of 30.9 µM and a CC50 (SN12C; [2]) of 71.1 µM. The GI50 (SNB-75) was 17.4 µM, the LC50 (concentration causing 50% net cell death) (SNB-75) was 57.1 µM and the TGI (SNB-75) was 31.5 µM. For the same compound, the GI50 (CAKI-1) was 4.3 µM, the TGI (CAKI-1) was 26.8 µM and the CC50 (CAKI-1; [2]) was greater than 100 µM. For the same compound, the GI50 (COLO 205) was 13.1 µM, the LC50 (concentration causing 50% net cell death) (COLO 205) was 53.9 µM and the TGI (COLO 205) was 26.5 µM. It also gave a GI50 (UACC-257) of 14.5 µM, a TGI (UACC-257) of 29.7 µM and a CC50 (UACC-257; [2]) of 60.8 µM. It also gave a GI50 (NCI-H522) of 14.7 µM, an LC50 (concentration causing 50% net cell death) (NCI-H522) greater than 100 µM and a TGI (NCI-H522) of 39.6 µM. The GI50 (RXF 393) was 21.4 µM, the TGI (RXF 393) was 43.9 µM and the CC50 (RXF 393; [2]) was 90.1 µM. For the same compound, the GI50 (SW-620) was 4.48 µM, the TGI (SW-620) was 18.7 µM and the CC50 (SW-620; [2]) was 58.5 µM. The GI50 (SNB-19) was 13.9 µM, the TGI (SNB-19) was 27.3 µM and the CC50 (SNB-19; [2]) was 53.6 µM. The GI50 (OVCAR-5) was 22.6 µM, the TGI (OVCAR-5) was 60.5 µM and the CC50 (OVCAR-5; [2]) was greater than 100 µM. For the same compound, the GI50 (K562) was 2.24 µM, the LC50 (concentration causing 50% net cell death) (K562) was greater than 100 µM and the TGI (K562) was 11.4 µM. It also gave a GI50 (KM12) of 3.34 µM, a TGI (KM12) of 15.1 µM and a CC50 (KM12; [2]) of 41.3 µM. It also gave a GI50 (A549) of 6.58 µM, a TGI (A549) of 57.1 µM and a CC50 (A549; [2]) greater than 100 µM. It also gave a GI50 (OVCAR-3) of 12.1 µM, a TGI (OVCAR-3) of 28.3 µM and a CC50 (OVCAR-3; [2]) of 66.7 µM. The GI50 (OVCAR-4) was 8.29 µM, the TGI (OVCAR-4) was 24.1 µM and the CC50 (OVCAR-4; [2]) was 63.2 µM. The GI50 (MOLT-4) was 4.48 µM, the TGI (MOLT-4) was 24.3 µM and the CC50 (MOLT-4; [2]) was greater than 100 µM. For the same compound, the GI50 (HCC 2998) was 4.17 µM, the TGI (HCC 2998) was 14.8 µM and the CC50 (HCC 2998; [2]) was 40.9 µM. It also gave a GI50 [1] of 17.3 µM, a TGI [1] of 43 µM and a CC50 [1, 2] greater than 100 µM. For the same compound, the GI50 (SF-268) was 13 µM, the TGI (SF-268) was 30.7 µM and the CC50 (SF-268; [2]) was 72.5 µM. It also gave a GI50 (SK-OV-3) of 15.3 µM, a TGI (SK-OV-3) of 37.7 µM and a CC50 (SK-OV-3; [2]) of 92.8 µM. The GI50 (HOP-92) was 10.4 µM, the LC50 (HOP-92) was 57.4 µM and the TGI (HOP-92) was 24.4 µM. The GI50 (EKVX) was 14 µM, the TGI (EKVX) was 36.7 µM and the CC50 (EKVX; [2]) was 96.1 µM. It also gave a GI50 (UO-31) of 4.72 µM, a TGI (UO-31) of 32.6 µM and a CC50 (UO-31; [2]) greater than 100 µM. For the same compound, the GI50 (NCI-H322M) was 13 µM, the TGI (NCI-H322M) was 27.5 µM and the CC50 (NCI-H322M; [2]) was 58.3 µM. It also gave a GI50 (IGROV-1) of 16.4 µM, a TGI (IGROV-1) of 54.1 µM and a CC50 (IGROV-1; [2]) greater than 100 µM. The GI50 (SK-MEL-28) was 13.7 µM, the TGI (SK-MEL-28) was 27.8 µM and the CC50 (SK-MEL-28; [2]) was 56.2 µM. It also gave a GI50 (HCT-116) of 6.79 µM, an LC50 (concentration causing 50% net cell death) (HCT-116) of 50 µM and a TGI (HCT-116) of 20.8 µM. For the same compound, the GI50 (HCT-15) was 2.75 µM, the LC50 (concentration causing 50% net cell death) (HCT-15) was 50.5 µM and the TGI (HCT-15) was 14.2 µM. The GI50 (UACC-62) was 2.9 µM, the TGI (UACC-62) was 12.6 µM and the CC50 (UACC-62; [2]) was 39.3 µM.
